Values after ≈ are worked out from the molar mass of the structure shown. Active and inactive are the calls of the source. No cut-off for these calls is given here.
What was measured:
KB [1] = assay: Cytotoxicity against human KB cells; type: functional; details: read-out: ED50 (the source's name)
How it was run: (§1)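 Growth inhibition of cultured cells. Activity is expressed as ED50 in μg/mL.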

L1210 [2] = assay: Antitumor activity against mouse L1210 cells assessed as increase in life span administered from day 1 to day 9 relative to control; type: functional; set-up: concentration or dose not given beside the values
How it was run: (§2)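 In vivo assay in mice bearing leukemia L1210, dosed on days 1–9. Read-out is percent increase in life span of treated leukemic mice over untreated leukemic controls.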

[3] = Cytotoxicity against human Hep2 cells; type: functional; details: HEp-2, read-out: ED50 (the source's name); how it was run: as §1
L1210 [4] = assay: Antitumor activity against mouse L1210 cells assessed as increase in life span at 14 to 75 mg/kg administered from day 1 to day 9 relative to control; type: functional, organism-based
KB [5] = assay: Cytotoxicity against human KB cells in presence of 5-amino-1H-imidazole-4-carboxamide; type: functional, cell-based
HEp-2 = assay: Cytotoxicity against human Hep2 cells in presence of 5-amino-1H-imidazole-4-carboxamide; type: functional, cell-based
L1210 [6] = assay: Antitumor activity against mouse L1210 cells assessed as increase in life span at 33 mg/kg administered from day 1 to day 9 relative to control; type: functional; how it was run: as §2

| SMILES | EC50 (KB [1]) [µg/mL] | Activity (L1210 [2]) [%] | EC50 [3] [µg/mL] | Activity (L1210 [4]) | Activity (KB [5]) | Activity (HEp-2) | Activity (L1210 [6]) [%] |
| --- | --- | --- | --- | --- | --- | --- | --- |
| CSc1cc(N)nc2c1ncn2[C@@H]1O[C@H](CO)[C@@H](O)[C@H]1O | > 22 | <15 | > 22 | – | – | – | – |
| Nc1cc(S)c2ncn([C@@H]3O[C@H](CO)[C@@H](O)[C@H]3O)c2n1 | > 22 | <15 | > 22 | – | – | – | – |
| Nc1cc(Cl)c2nc[nH]c2n1 | 1 (≈ 5.93 µM) | – | 0.3 (≈ 1.78 µM) | Active | Active | Active | 79 |
| CC(=O)Nc1cc(Cl)c2nc[nH]c2n1 | > 22 | <15 | > 22 | – | – | – | – |
| Nc1cc(Cl)c2ncn([C@@H]3O[C@H](CO)[C@@H](O)[C@H]3O)c2n1 | > 22 | <15 | > 22 | – | – | – | – |
| Cc1ccc(S(=O)(=O)/N=c2\cc(Cl)c3ncn4c3n2C[C@H]2O[C@@H]4[C@@H]3OC(C)(C)O[C@@H]32)cc1 | > 22 | <15 | > 22 | – | – | – | – |
| CSc1cc(N)nc2[nH]cnc12 | > 22 | <15 | > 22 | – | – | – | – |
| CSc1cc(NC(C)=O)nc2[nH]cnc12 | > 22 | <15 | > 22 | – | – | – | – |

— ChEMBL document CHEMBL3244154, “Synthesis of 1-deaza-6-thioguanosine and 1-deaza-6-(methylthio)guanosine” (1978)
